Measurements: ChEMBL document CHEMBL1122275, “1,3-dipalmitoylglycerol ester of chlorambucil as a lymphotropic, orally administrable antineoplastic agent” (J Med Chem, 1983)
Several values for one entry are separate records, joined by “and”; a condition that tells them apart may be missing. Equal values may be shown once.

Legend:
Mus musculus [1] = test: Antitumor activity measured as Body weight change (BWC) between day 1 and 5 at 0.17 […] dose against po inoculated P388 leukemia in CDF1 mice; type: functional
Method in brief: (§1)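 Male CDF1 mice (18-22 g; 6 per dose, 24 controls) received 10^6 viable P388 cells sc on day 0. Drugs in 0.3% hydroxypropylcellulose/saline were given ip or orally, daily for 4 days from 24 h and again on day 10. Survival was followed to day 40. T/C = MST ratio ×100. BWC covers day 1 to day 5. Toxicity was judged by NCI norms.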

Mus musculus [2] = test: Antitumor activity measured as Body weight change (BWC) between day 1 and 5 at 0.052 […] dose against ip inoculated P388 leukemia in CDF1 mice; type: functional
Method in brief: (§2)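 Groups of six male CDF1 mice (18-22 g) were inoculated ip on day 0 with 1×10^6 viable P388 ascites cells from DBA/2 passage, suspended in chilled 0.9% saline. Drugs were suspended in 0.3% hydroxypropylcellulose in saline and given ip daily for 4 days starting at 24 h. Survival was followed to day 40. T/C = treated/control MST ×100, with 24 controls. BWC = mean weight change from day 1 to day 5.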

Mus musculus [3] = test: Antitumor a dose 0.17 […] against po inoculated P388 leukemia in CDF1 mice; type: functional; method in brief: as §1
Mus musculus [4] = test: Antitumor a dose 0.23 […] against po inoculated P388 leukemia in CDF1 mice; Toxic; type: toxicity, organism-based; conditions: in vivo; method in brief: as §1
Mus musculus [5] = test: Antitumor activity measured as Body weight change (BWC) between day 1 and 5 at 0.069 […] dose against sc inoculated P388 leukemia in CDF1 mice; type: functional; method in brief: as §1
Mus musculus [6] = test: Antitumor activity measured as T/C at 0.052 […] dose against ip inoculated P388 leukemia in CDF1 mice; type: functional; method in brief: as §2
Mus musculus [7] = test: Antitumor a dose 0.069 […] against ip inoculated P388 leukemia in CDF1 mice; type: functional; method in brief: as §2
Mus musculus [8] = test: Antitumor activity measured as T/C at 0.069 […] dose against ip inoculated P388 leukemia in CDF1 mice; type: functional; method in brief: as §2
Mus musculus [9] = test: Antitumor activity measured as Body weight change (BWC) between day 1 and 5 at 0.069 […] dose against ip inoculated P388 leukemia in CDF1 mice; type: functional; method in brief: as §2
Mus musculus [10] = test: Antitumor activity measured as Body weight change (BWC) between day 1 and 5 at 0.052 […] dose against sc inoculated P388 leukemia in CDF1 mice; type: functional; method in brief: as §1
Mus musculus [11] = test: Antitumor activity measured as T/C at 0.23 […] dose against po inoculated P388 leukemia in CDF1 mice; Toxic; type: functional, organism-based; method in brief: as §1
Mus musculus [12] = test: Antitumor activity measured as T/C at 0.17 […] dose against po inoculated P388 leukemia in CDF1 mice; type: functional; method in brief: as §1
Mus musculus [13] = test: Antitumor activity measured as Body weight change (BWC) between day 1 and 5 at 0.035 […] dose against ip inoculated P388 leukemia in CDF1 mice; type: functional; method in brief: as §2
Mus musculus [14] = test: Antitumor activity measured as Body weight change (BWC) between day 1 and 5 at 0.11 […] dose against po inoculated P388 leukemia in CDF1 mice; type: functional; method in brief: as §1
Mus musculus [15] = test: Antitumor a dose 0.052 […] against ip inoculated P388 leukemia in CDF1 mice; type: functional; method in brief: as §2
Mus musculus [16] = test: Antitumor activity measured as Body weight change (BWC) between day 1 and 5 at 0.035 […] dose against sc inoculated P388 leukemia in CDF1 mice; type: functional; method in brief: as §1
Mus musculus [17] = test: Antitumor a dose 0.11 […] against po inoculated P388 leukemia in CDF1 mice; type: functional; method in brief: as §1
Mus musculus [18] = test: Antitumor a dose 0.035 nmol/Kg against ip inoculated P388 leukemia in CDF1 mice; type: functional; method in brief: as §2
Mus musculus [19] = test: Antitumor activity measured as T/C at 0.11 […] dose against po inoculated P388 leukemia in CDF1 mice; type: functional; method in brief: as §1
Mus musculus [20] = test: Antitumor a dose 0.035 nmol/kg against ip inoculated P388 leukemia in CDF1 mice; type: functional; method in brief: as §2
Mus musculus [21] = test: Antitumor activity measured as T/C at 0.035 […] dose against ip inoculated P388 leukemia in CDF1 mice; type: functional; method in brief: as §2
Mus musculus [22] = test: Antitumor activity measured as Body weight change (BWC) between day 1 and 5 at 0.066 […] dose against ip inoculated P388 leukemia in CDF1 mice; type: functional; method in brief: as §2
Mus musculus [23] = test: Antitumor activity measured as T/C at 0.16 […] dose against po inoculated P388 leukemia in CDF1 mice; Toxic; type: toxicity, organism-based; conditions: in vivo; method in brief: as §1
Mus musculus [24] = test: Antitumor a dose 0.033 nmol/Kg against ip inoculated P388 leukemia in CDF1 mice; type: functional; method in brief: as §2
Mus musculus [25] = test: Antitumor a dose 0.11 […] against po inoculated P388 leukemia in CDF1 mice; Toxic; type: toxicity, organism-based; conditions: in vivo; method in brief: as §1
Mus musculus [26] = test: Antitumor activity measured as Body weight change (BWC) between day 1 and 5 at 0.066 […] dose against sc inoculated P388 leukemia in CDF1 mice; type: functional; method in brief: as §1
Mus musculus [27] = test: Antitumor a dose 0.066 […] against po inoculated P388 leukemia in CDF1 mice; type: functional; method in brief: as §1
Mus musculus [28] = test: Antitumor activity measured as T/C at 0.11 […] dose against po inoculated P388 leukemia in CDF1 mice; Toxic; type: toxicity, organism-based; conditions: in vivo; method in brief: as §1
Mus musculus [29] = test: Antitumor activity measured as T/C at 0.066 […] dose against po inoculated P388 leukemia in CDF1 mice; type: functional; method in brief: as §1
Mus musculus [30] = test: Antitumor activity measured as Body weight change (BWC) between day 1 and 5 at 0.066 […] dose against po inoculated P388 leukemia in CDF1 mice; type: functional; method in brief: as §1
Mus musculus [31] = test: Antitumor activity measured as Body weight change (BWC) between day 1 and 5 at 0.033 […] dose against ip inoculated P388 leukemia in CDF1 mice; type: functional; method in brief: as §2
Mus musculus [32] = test: Antitumor activity measured as T/C at 0.066 […] dose against ip inoculated P388 leukemia in CDF1 mice; type: functional; method in brief: as §2
Mus musculus [33] = test: Antitumor a dose 0.050 […] against ip inoculated P388 leukemia in CDF1 mice; type: functional; method in brief: as §2
Mus musculus [34] = test: Antitumor activity measured as T/C at 0.033 […] dose against ip inoculated P388 leukemia in CDF1 mice; type: functional; method in brief: as §2
Mus musculus [35] = test: Antitumor activity measured as Body weight change (BWC) between day 1 and 5 at 0.050 […] dose against ip inoculated P388 leukemia in CDF1 mice; type: functional; method in brief: as §2
Mus musculus [36] = test: Antitumor a dose 0.16 […] against po inoculated P388 leukemia in CDF1 mice; Toxic; type: toxicity, organism-based; conditions: in vivo; method in brief: as §1
Mus musculus [37] = test: Antitumor activity measured as T/C at 0.050 […] dose against ip inoculated P388 leukemia in CDF1 mice; type: functional; method in brief: as §2
Mus musculus [38] = test: Antitumor activity measured as Body weight change (BWC) between day 1 and 5 at 0.050 […] dose against sc inoculated P388 leukemia in CDF1 mice; type: functional; method in brief: as §1
Mus musculus [39] = test: Antitumor a dose 0.066 […] against ip inoculated P388 leukemia in CDF1 mice; Toxic; type: toxicity, organism-based; conditions: in vivo; method in brief: as §1
Mus musculus [40] = test: Antitumor activity measured as T/C at 0.066 […] dose against ip inoculated P388 leukemia in CDF1 mice; Toxic; type: toxicity, organism-based; conditions: in vivo; method in brief: as §1
Mus musculus [41] = test: Antitumor a dose 0.033 nmol/kg against ip inoculated P388 leukemia in CDF1 mice; type: functional; method in brief: as §2
Mus musculus [42] = test: Antitumor a dose 0.066 […] against ip inoculated P388 leukemia in CDF1 mice; type: functional; method in brief: as §2
Mus musculus [43] = test: Antitumor activity measured as Body weight change (BWC) between day 1 and 5 at 0.033 […] dose against sc inoculated P388 leukemia in CDF1 mice; type: functional; method in brief: as §1

How did the BWC (Mus musculus [1]) turn out when `CCCCCCCCCCCCCCCC(=O)OCC(COC(=O)CCCCCCCCCCCCCCC)OC(=O)CCCc1ccc(N(CCCl)CCCl)cc1` was run?
The BWC was -3.9 g.

What about the BWC (Mus musculus [2]) of the same molecule?
Its BWC is -2 g.

What about the MST (Mus musculus [3]) of the same molecule?
Its MST is 34 days.

And the MST (Mus musculus [4])?
Its MST is “Toxic”.

What about the BWC (Mus musculus [5]) of the same molecule?
The BWC was -3.95 g.

And the T/C (Mus musculus [6])?
The T/C was 220% and 148%.

What about the MST (Mus musculus [7]) of the same molecule?
The MST was 26.5 days and 23.5 days.

What about the T/C (Mus musculus [8]) of the same molecule?
The T/C was 265% and 162%.

What about the BWC (Mus musculus [9]) of the same molecule?
The BWC was -2.6 g.

And the BWC (Mus musculus [10])?
Its BWC is -2.55 g.

What about the T/C (Mus musculus [11]) of the same molecule?
The T/C was “Toxic”.

What about the T/C (Mus musculus [12]) of the same molecule?
The T/C was 234%.

And the BWC (Mus musculus [13])?
The BWC was -1.6 g.

What about the BWC (Mus musculus [14]) of the same molecule?
Its BWC is -3.5 g.

What about the MST (Mus musculus [15]) of the same molecule?
The MST was 22 days and 21.5 days.

What about the BWC (Mus musculus [16]) of the same molecule?
The BWC was -2.35 g.

What about the MST (Mus musculus [17]) of the same molecule?
The MST was 24.5 days.

What about the MST (Mus musculus [18]) of the same molecule?
Its MST is 20.5 days.

And the T/C (Mus musculus [19])?
The T/C was 168%.

And the MST (Mus musculus [20])?
The MST was 17 days.

What about the T/C (Mus musculus [21]) of the same molecule?
Its T/C is 170% and 141%.

What does the source list for `O=C(O)CCCc1ccc(N(CCCl)CCCl)cc1` [CHLORAMBUCIL]?
BWC (Mus musculus [22]): -3.4 g; T/C (Mus musculus [23]): Toxic; MST (Mus musculus [24]): 19.5 days; MST (Mus musculus [25]): Toxic; BWC (Mus musculus [26]): -3.95 g; MST (Mus musculus [27]): 22.5 days; T/C (Mus musculus [28]): Toxic; T/C (Mus musculus [29]): 155%; BWC (Mus musculus [30]): -4.15 g; BWC (Mus musculus [31]): -2.2 g; T/C (Mus musculus [32]): 230%; MST (Mus musculus [33]): 19.5 days and 21.5 days; T/C (Mus musculus [34]): 169% and 134%; BWC (Mus musculus [35]): -2.9 g; MST (Mus musculus [36]): Toxic; T/C (Mus musculus [37]): 195% and 148%; BWC (Mus musculus [38]): -2.95 g; MST (Mus musculus [39]): Toxic; T/C (Mus musculus [40]): Toxic; MST (Mus musculus [41]): 16.9 days; MST (Mus musculus [42]): 23 days; BWC (Mus musculus [43]): -2.55 g
